Neddylation inh = inhibitors of human cullin neddylation | calls only at 25 µM | P61081+Q13564 | 360,000 tested, 0.58% active | TR-FRET cullin neddylation, biochemical; in the data active means inhibition above about 36%
KLK7 zymogen act = activators of human kallikrein-7 zymogen. AID 652039. purified proKLK7, EDANS-DABCYL substrate fluorescence; 100% is mature enzyme control, 0% vehicle. P49862. 370,000 tested, 0.9% active. activation, % at 7 µM;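 active means activation above the mean of all tested compounds plus 3 SD, computed per campaign excluding outliers beyond control limits, cut at about 13% in these data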
DDE Tn7 FP inh = disrupts Tn7 cyclic peptide binding to fibrin D-Dimer-E complex. AID 720508. inhibition, % at 8.3 µM. 370,000 tested, 0.13% active. P02675. FP displacement of FITC-Tn7 peptide from fibrin DD(E); 0% = median of compound wells per plate;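 active means inhibition above the mean of compounds falling within the control limits plus 3 SD of them, cut at about 14% in these data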;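 further: 0% = plate median of compound wells and 100% = 10 µM Aha-Tn7 peptide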
Target sequence (P02675 whole entry, looked up): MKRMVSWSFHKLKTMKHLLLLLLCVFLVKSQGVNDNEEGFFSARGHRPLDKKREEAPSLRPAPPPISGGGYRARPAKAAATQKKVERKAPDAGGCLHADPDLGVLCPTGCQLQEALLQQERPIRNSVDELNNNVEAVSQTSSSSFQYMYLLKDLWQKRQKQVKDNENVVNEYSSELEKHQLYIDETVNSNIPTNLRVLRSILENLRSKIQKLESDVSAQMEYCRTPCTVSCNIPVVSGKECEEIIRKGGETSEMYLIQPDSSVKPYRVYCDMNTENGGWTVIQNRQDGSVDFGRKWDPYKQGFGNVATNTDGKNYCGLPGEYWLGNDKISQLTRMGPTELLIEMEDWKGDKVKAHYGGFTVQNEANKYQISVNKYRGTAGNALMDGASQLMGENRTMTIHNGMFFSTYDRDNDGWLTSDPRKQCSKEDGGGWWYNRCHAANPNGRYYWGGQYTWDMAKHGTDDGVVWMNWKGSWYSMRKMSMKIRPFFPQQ
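Assay system: human fibrin DD(E). Input: DD(E) 2 µM final. Medium: Tris buffer with calcium and detergent, pH 7.8. Compound dosing: single point at 8.3 µM. Timing: 10 min plus 3 h, room temperature. Technique: fluorescence polarization of the labelled Tn7 tracer. Read-out: percent inhibition. Replicates: singlicate testing.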
SKN-1 block = C. elegans SKN-1 inhibition; AID 624304; 360,000 tested, 0.49% active; inhibition, % at 21.8 µM; C. elegans VP596 Pgst-4::GFP/RFP ratio, acrylamide-induced, 24 h;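 active means interference check ratio from 0.5 to 1.5 plus GFP to RFP signal ratio inhibition reaching or exceeding a fixed threshold, cut at about 30% in these data, passing the limit was not always enough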
MT1-MMP act inh = MT1-MMP (human) activation inhibition. HT1080 RFP-PRO-GFP cells, GFP/RFP ratio fluorescence, overnight; percent of plate control window, DMSO zero. GFP/RFP ratio change, % at 20 µM. 360,000 tested, 0.061% active. AID 651647;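 active means GFP/RFP ratio change of at least 30% with cell ATP level not reduced by more than half and red fluorescence within 50% of control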
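Read-out: GFP/RFP fluorescence ratio; Test system: RFP-PRO-GFP reporter HT1080 cells; Compound dosing: single-point 20 µM compound, 1% DMSO; Times: overnight compound exposure at 37 °C.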
DDE Tn6 FP inh = disrupts Tn6 cyclic peptide binding to fibrin D-Dimer-E complex; AID 720509; 370,000 tested, 0.21% active; P02675; inhibition, % at 8.3 µM; Fibrin DD(E) TRITC-Tn6 fluorescence polarization displacement;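 active means inhibition above a per-campaign cutoff: mean of compounds within control limits plus 3 SD, cut at about 15% in these data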;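 further: 0% = median of all compound wells on the plate and 100% = blocking peptide control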
Neddyl conf = confirmation of human cullin neddylation inhibitors; shares compounds with Neddylation inh; calls only at 25 µM; TR-FRET cullin neddylation biochemical assay; 1,800 tested, 13% active; in the data active means inhibition above about 40%;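 further: neddylation substrate is the cullin 1 ring ligase complex with SKP2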
Starred values were filed as active, the others as inactive. Rows were chosen to be rich in hits. Some 2.2% of all compounds tested hit in one or more screens of this group.

O=C(COc1ccc2ccc(=O)oc2c1)Nc1ccc(N2CCCCC2)cc1 was read as Neddylation inh active, KLK7 zymogen act -4, DDE Tn7 FP inh 0, SKN-1 block -15, MT1-MMP act inh 4 and DDE Tn6 FP inh -1.
`CN(C(=O)C1Cc2c(-c3ccccc3Oc3ccccc3)ccnc2O1)c1ccccc1` (stereo unspecified) gave Neddylation inh inactive, KLK7 zymogen act 0, DDE Tn7 FP inh 1, SKN-1 block 35*, MT1-MMP act inh -2 and DDE Tn6 FP inh -3.
CC(=O)Nc1ccc(S(=O)(=O)N2CCN(c3cc(C(F)(F)F)ccn3)CC2)cc1 was read as Neddylation inh active, KLK7 zymogen act 1, DDE Tn7 FP inh 6, SKN-1 block -5, MT1-MMP act inh 7, DDE Tn6 FP inh 2 and Neddyl conf inactive.
For N/C(=N\OC(=O)COc1ccc(Cl)cc1)c1cccnc1 the results were Neddylation inh inactive, KLK7 zymogen act -1, DDE Tn7 FP inh -1, SKN-1 block 37*, MT1-MMP act inh 4 and DDE Tn6 FP inh -1.
`CCCCCCC12C(=Cc3cc4c(cc31)OCCO4)c1cc(OC)c(OC)cc1C(CC(=O)NC1CCCCC1)N2C(=O)OC` (stereo unspecified) gave KLK7 zymogen act 0, DDE Tn7 FP inh -6 and DDE Tn6 FP inh 1.
Screening Cc1c(C)c2ccc(OCC(=O)Nc3ccc(CN4CCOCC4)cc3)cc2oc1=O returned Neddylation inh active, KLK7 zymogen act 1, DDE Tn7 FP inh -5, SKN-1 block -2, MT1-MMP act inh 2, DDE Tn6 FP inh 0 and Neddyl conf inactive.
For Cc1cc(NCCCCCCCNc2cc(C)nc3cc([N+](=O)[O-])ccc23)c2ccc([N+](=O)[O-])cc2n1 the results were Neddylation inh active, KLK7 zymogen act 2, DDE Tn7 FP inh -15, SKN-1 block -2, MT1-MMP act inh -53 and DDE Tn6 FP inh -17.
For CC(=O)c1cc2c(cc1NS(=O)(=O)c1ccccc1C)OCO2 the results were KLK7 zymogen act 0, DDE Tn7 FP inh -4 and DDE Tn6 FP inh 4.
For Cc1ccc(C2CC(c3cccs3)=NN2C(=O)CCl)cc1 (stereo unspecified) the results were KLK7 zymogen act -1, DDE Tn7 FP inh 11, SKN-1 block -3, MT1-MMP act inh -4 and DDE Tn6 FP inh 2.
Screening Cc1ccccc1CC(=O)Nc1ccc2c(C)cc(=O)oc2c1 returned Neddylation inh active, KLK7 zymogen act 2, DDE Tn7 FP inh 3, SKN-1 block 18, MT1-MMP act inh 2, DDE Tn6 FP inh 9 and Neddyl conf inactive.
`CCOC(=O)c1c(C)[nH]c(C(=O)Nc2cc(OCC)c(N3CCOCC3)cc2OCC)c1C` gave Neddylation inh active, KLK7 zymogen act 0, DDE Tn7 FP inh 4, SKN-1 block 7, MT1-MMP act inh 4, DDE Tn6 FP inh 8 and Neddyl conf inactive.
`COc1ccc(CNC(=O)CN2C(=O)NC(C)(c3ccc(C(C)(C)C)cc3)C2=O)cc1` (stereo unspecified) gave Neddylation inh inactive, KLK7 zymogen act 1, DDE Tn7 FP inh 7, SKN-1 block 1, MT1-MMP act inh 0 and DDE Tn6 FP inh 2.
For C[C@H](CO)N1C[C@H](C)[C@H](CN(C)C(=O)Nc2ccc(F)cc2)Oc2ccc(NC(=O)NC3CCCCC3)cc2CC1=O the results were Neddylation inh inactive, KLK7 zymogen act 0, DDE Tn7 FP inh 6, SKN-1 block 3, MT1-MMP act inh -1 and DDE Tn6 FP inh -3.
`COc1ccc(-c2cn3cc(Cl)ccc3n2)cc1OC` gave KLK7 zymogen act 3, DDE Tn7 FP inh -2, SKN-1 block 13, MT1-MMP act inh 14 and DDE Tn6 FP inh -1.
For CC(Oc1cc2oc(=O)c3c(c2cc1Cl)CCC3)C(=O)NCc1cccnc1 (stereo unspecified) the results were Neddylation inh active, KLK7 zymogen act 1, DDE Tn7 FP inh -4, SKN-1 block -9, MT1-MMP act inh 2, DDE Tn6 FP inh 5 and Neddyl conf inactive.
Screening COc1cccc(/C=N/c2oc(-c3ccccc3)cc2C#N)c1O returned Neddylation inh active, KLK7 zymogen act -2, DDE Tn7 FP inh -3, SKN-1 block 8, MT1-MMP act inh -3, DDE Tn6 FP inh 2 and Neddyl conf inactive.
COc1ccc(Cl)cc1NC(=O)C1CC(c2ccccc2O)=NO1 (stereo unspecified) was read as Neddylation inh inactive, KLK7 zymogen act 0, DDE Tn7 FP inh 5, SKN-1 block -4, MT1-MMP act inh 1 and DDE Tn6 FP inh 5.
O=C(COC(=O)c1ccc(Cl)nc1)NCc1ccco1 was read as Neddylation inh inactive, KLK7 zymogen act 0, DDE Tn7 FP inh -9, SKN-1 block 19, MT1-MMP act inh -1 and DDE Tn6 FP inh 0.
For CCOc1ccc2[nH]c(=O)c(CN(CCCN3CCOCC3)Cc3nnnn3Cc3ccc(OC)cc3)cc2c1 the results were Neddylation inh active, KLK7 zymogen act 0, DDE Tn7 FP inh -1, SKN-1 block 4, MT1-MMP act inh -6, DDE Tn6 FP inh 2 and Neddyl conf inactive.
For COc1ccc(NS(=O)(=O)c2ccc(NC(C)=O)cc2)c(OC)c1 the results were Neddylation inh inactive, KLK7 zymogen act 0, DDE Tn7 FP inh -1, SKN-1 block 2, MT1-MMP act inh 2 and DDE Tn6 FP inh 6.
O=C(Nc1cccc2cccnc12)c1cccc2ccccc12 was read as Neddylation inh inactive, KLK7 zymogen act 0, DDE Tn7 FP inh -2, SKN-1 block 15, MT1-MMP act inh -1 and DDE Tn6 FP inh 4.
COc1ccccc1N1CCN(C(=O)c2cc3c(=O)n4cccc(C)c4nc3s2)CC1 was read as Neddylation inh active, KLK7 zymogen act 6, DDE Tn7 FP inh -3, SKN-1 block -11, MT1-MMP act inh 3, DDE Tn6 FP inh 5 and Neddyl conf active.
Screening CC1(C)C[C@@H](O)CC2(C1)C[C@]1(C)CC(O)[C@H]2C(C)(C)C1 (stereo partly specified) returned Neddylation inh inactive, KLK7 zymogen act 0, DDE Tn7 FP inh 4, SKN-1 block 1, MT1-MMP act inh -1 and DDE Tn6 FP inh -2.
O=C1c2cc(Br)ccc2OC2C=CC=CC12 (stereo unspecified) was read as Neddylation inh inactive, KLK7 zymogen act 1, DDE Tn7 FP inh -14, SKN-1 block 42*, MT1-MMP act inh 3 and DDE Tn6 FP inh -4.
Screening COc1ccc(-c2c(C)nn3c(NC4CCCC4)cc(C)nc23)cc1OC returned Neddylation inh active, KLK7 zymogen act 0, DDE Tn7 FP inh 8, SKN-1 block 5, MT1-MMP act inh -1, DDE Tn6 FP inh -2 and Neddyl conf inactive.

High-throughput results: PubChem, several laboratories
